According to the RNAGym collection of RNA variant scans (doi:10.1038/s41586-018-0170-7):

B1: tRNA (parent)
chain: GUUCCGUUGGCGUAAUGGUAACGCGUCUCCCUCCUAAGGAGAAGACUGCGGGUUCGAGUCCCGUACGGAACG

Variants of: B1
Assay: yeast fitness, log relative to wild type (ln ratio); higher = fitter; tRNA-Arg(CCU), competitive growth, 37 C, 1 M NaCl
In short: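 BY4742 cells without the chromosomal tRNA-Arg(CCU) gene carried a combinatorial variant library on a HIS3 centromeric plasmid, from two independent transformations. After 4 generations in SC-HIS at 30 °C, pools spent ~6.5 generations (~26.5 h) in SC-HIS 1M NaCl at 37 °C, giving three outputs per input, and 125 bp paired-end Illumina reads counted the variants. Fitness is the natural log of each genotype's generations over the wild type's, with generations taken as OD-scaled log2 output/input frequency weighted by inverse variance across replicates.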

Variant | yeast fitness (ln)
GUUCCAUUGGCGUAAUGGUAACGCGUUUCCCUCCUAAGGAGAAGACUGCGGGUUCGAGUCCCGUACGGAGUG | -0.291
GUUCCAUUGGCGUAAUGGUAACGCGUUUCCCUCCUAAGGAGACGAUUGCGGGUUCGAGUCCCGUACGGAAUG | -0.176
GUUCCAUUGGCGUAAUGGUAACGCGUUUCCCUCCUAAGGAGACGACUGCGGGUUCGAGUCCCGUAUGGAUCG | -0.169
GUUCCAUUGGCGUAAUGGUAACGCGUUUCCCUCCUAAGGAGACGACUGCGGGUUCGAGUCCCGUAUGGAGCG | -0.426
GUUCCAUUGGCGUAAUGGUAACGCGUUUCCCUCCUAAGGAGACGACUGCGGGUUCGAGUCCCGUAUGGGUUG | -0.529
GUUCCAUUGGCGUAAUGGUAACGCGUUUCCCUCCUAAGGAGAAGAUUGCGGGUUCGAGUCCCGUACGGGAUG | -0.252
GUUCCAUUGGCGUAAUGGUAACGCGUUUCCCUCCUAAGGAGACGAUUGCGGGUUCGAGUCCCGUAAGGAUCG | -0.193
GUUCCAUUGGCGUAAUGGUAACGCGUUUCCCUCCUAAGGAGACGAUUGCGGGUUCGAGUCCCGUAAGGAGCG | -0.191
GUUCCAUUGGCGUAAUGGUAACGCGUUUCCCUCCUAAGGAGAAGAUUGCGGGUUCGAGUCCCGUAAGGAACG | -0.126
GUUCCAUUGGCGUAAUGGUAACGCGUUUCCCUCCUAAGGAGACGAUUGCGGGUUCGAGUCCCGUAAGGGGCG | -0.229
GUUCCAUUGGCGUAAUGGUAACGCGUUUCCCUCCUAAGGAGACGAUUGCGGGUUCGAGUCCCGUAAGGGUCG | -0.28
GUUCCAUUGGCGUAAUGGUAACGCGUUUCCCUCCUAAGGAGACGAUUGCGGGUUCGAGUCCCGUAAGGAAUG | -0.328
GUUCCAUUGGCGUAAUGGUAACGCGUUUCCCUCCUAAGGAGACGACUGCGGGUUCGAGUCCCGUAAGGGUUG | -0.54
GUUCCAUUGGCGUAAUGGUAACGCGUUUCCCUCCUAAGGAGACGAUUGCGGGUUCGAGUCCCGUAAGGGGUG | -0.292
GUUCCAUUGGCGUAAUGGUAACGCGUUUCCCUCCUAAGGAGAAGAUUGCGGGUUCGAGUCCCGUACGGAUUG | -0.218
GUUCCAUUGGCGUAAUGGUAACGCGUUUCCCUCCUAAGGAGAAGAUUGCGGGUUCGAGUCCCGUACGGGUUG | -0.331
GUUCCAUUGGCGUAAUGGUAACGCGUUUCCCUCCUAAGGAGAAGACUGCGGGUUCGAGUCCCGUACGGAUUG | -0.227
GUUCCAUUGGCGUAAUGGUAACGCGUUUCCCUCCUAAGGAGACGACUGCGGGUUCGAGUCCCGUAAGGGGUG | -0.262
GUUCCAUUGGCGUAAUGGUAACGCGUUUCCCUCCUAAGGAGACGAUUGCGGGUUCGAGUCCCGUAUGGGUUG | -0.447

Variant | yeast fitness (ln)
GUUCCAUUGGCGUAAUGGUAACGCGUUUCCCUCCUAAGGAGACGACUGCGGGUUCGAGUCCCGUACGGAAUG | -0.184
GUUCCAUUGGCGUAAUGGUAACGCGUUUCCCUCCUAAGGAGACGACUGCGGGUUCGAGUCCCGUAUGGGACG | -0.373
GUUCCAUUGGCGUAAUGGUAACGCGUUUCCCUCCUAAGGAGAAGAUUGCGGGUUCGAGUCCCGUACGGAUCG | -0.144
GUUCCAUUGGCGUAAUGGUAACGCGUUUCCCUCCUAAGGAGAAGAUUGCGGGUUCGAGUCCCGUACGGAGCG | -0.132
GUUCCAUUGGCGUAAUGGUAACGCGUUUCCCUCCUAAGGAGACGAUUGCGGGUUCGAGUCCCGUAAGGAACG | -0.269
GUUCCAUUGGCGUAAUGGUAACGCGUUUCCCUCCUAAGGAGACGAUUGCGGGUUCGAGUCCCGUAUGGAACG | -0.0283
GUUCCAUUGGCGUAAUGGUAACGCGUUUCCCUCCUAAGGAGACGAUUGCGGGUUCGAGUCCCGUACGGGUCG | -0.16
GUUCCAUUGGCGUAAUGGUAACGCGUUUCCCUCCUAAGGAGACGAUUGCGGGUUCGAGUCCCGUACGGGGCG | -0.237
GUUCCAUUGGCGUAAUGGUAACGCGUUUCCCUCCUAAGGAGAAGACUGCGGGUUCGAGUCCCGUACGGGAUG | -0.243
GUUCCAUUGGCGUAAUGGUAACGCGUUUCCCUCCUAAGGAGAAGAUUGCGGGUUCGAGUCCCGUACGGAGUG | -0.206
GUUCCAUUGGCGUAAUGGUAACGCGUUUCCCUCCUAAGGAGACGACUGCGGGUUCGAGUCCCGUAAGGAGUG | -0.325
GUUCCAUUGGCGUAAUGGUAACGCGUUUCCCUCCUAAGGAGACGAUUGCGGGUUCGAGUCCCGUACGGGAUG | -0.344
GUUCCAUUGGCGUAAUGGUAACGCGUUUCCCUCCUAAGGAGACGACUGCGGGUUCGAGUCCCGUAUGGGGCG | -0.374
GUUCCAUUGGCGUAAUGGUAACGCGUUUCCCUCCUAAGGAGACGACUGCGGGUUCGAGUCCCGUAUGGGUCG | -0.452
GUUCCAUUGGCGUAAUGGUAACGCGUUUCCCUCCUAAGGAGACGACUGCGGGUUCGAGUCCCGUAUGGAACG | -0.0646
GUUCCAUUGGCGUAAUGGUAACGCGUUUCCCUCCUAAGGAGACGAUUGCGGGUUCGAGUCCCGUAAGGAUUG | -0.346
GUUCCAUUGGCGUAAUGGUAACGCGUUUCCCUCCUAAGGAGACGAUUGCGGGUUCGAGUCCCGUACGGGGUG | -0.306
GUUCCAUUGGCGUAAUGGUAACGCGUUUCCCUCCUAAGGAGAAGAUUGCGGGUUCGAGUCCCGUACGGGGUG | -0.219
